Assay results as given in ChEMBL document CHEMBL1125346, “Guanidinophenyl-substituted enol lactones as selective, mechanism-based inhibitors of trypsin-like serine proteases” (J Med Chem, 1992).

Legend:
[1] = target: Tissue-type plasminogen activator (Homo sapiens) (UniProt P00750); assay: Maximum percent inhibition persists was determined against Tissue plasminogen activator (19.4 nM)
How it was run: (§1)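 Enzyme incubated with excess lactone added from DMSO stock (final 10% DMSO); aliquots over 2 h diluted into substrate: chymotrypsin Suc-AAPF-pNA 315 µM, pH 7.2, 410 nm; t-PA Spectrozyme t-PA 0.2 mM, Tris-imidazole pH 8.4, 405 nm; HNE MeO-Suc-AAPV-pNA 150 µM, pH 7.4, 410 nm; plasmin Ts-GPK-pNA 157.4 µM, pH 7.8, 404 nm; thrombin Ts-GPR-pNA 75 µM, pH 8.0, 408 nm; trypsin Z-VGR-pNA 155 µM, pH 7.2, 404 nm. Activity given relative to a no-lactone control. Some runs used a 10-min substrate-free delay after dilution. ∞ means no recovery over 2 h.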

[2] = target: Plasminogen (Homo sapiens) (UniProt P00747); assay: Substrate binding constant against plasmin
Plasminogen (Homo sapiens), sequence (P00747 97-580 limits assumed): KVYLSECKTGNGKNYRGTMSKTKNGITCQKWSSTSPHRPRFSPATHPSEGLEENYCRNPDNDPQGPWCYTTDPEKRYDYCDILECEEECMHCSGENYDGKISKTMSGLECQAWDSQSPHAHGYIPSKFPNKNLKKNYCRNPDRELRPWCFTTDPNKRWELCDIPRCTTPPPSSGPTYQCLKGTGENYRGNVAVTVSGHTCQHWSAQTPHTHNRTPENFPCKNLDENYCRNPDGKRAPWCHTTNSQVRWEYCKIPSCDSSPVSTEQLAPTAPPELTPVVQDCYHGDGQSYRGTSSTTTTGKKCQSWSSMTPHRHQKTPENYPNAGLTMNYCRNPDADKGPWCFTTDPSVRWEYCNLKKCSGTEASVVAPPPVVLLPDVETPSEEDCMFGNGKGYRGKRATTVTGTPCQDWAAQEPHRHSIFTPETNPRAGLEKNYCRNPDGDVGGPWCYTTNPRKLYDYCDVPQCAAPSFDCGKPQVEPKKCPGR
Plasminogen (Homo sapiens), sequence (P00747 581-810 limits assumed): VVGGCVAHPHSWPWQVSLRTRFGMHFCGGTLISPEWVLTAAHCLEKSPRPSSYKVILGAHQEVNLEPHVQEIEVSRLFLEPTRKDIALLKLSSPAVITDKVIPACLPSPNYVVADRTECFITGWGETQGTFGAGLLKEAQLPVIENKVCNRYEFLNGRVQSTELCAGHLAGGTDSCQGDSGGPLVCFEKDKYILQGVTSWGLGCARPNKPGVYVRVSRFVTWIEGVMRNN
How it was run: (§2)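 Competitive substrate assay: lactone (DMSO, final 10% v/v) and chromogenic substrate combined in buffer, enzyme added, absorbance followed to steady state. Turnover-corrected semilog plot gives kobs; I0 vs I0/kobs replot (eq 6) with separately determined Km yields Ki and ka. Where no burst was seen, Ki was estimated from Km(app) replots using 15-s initial velocities. Buffers and substrates as in incubation assay.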

[3] = target: Chymotrypsinogen A (Bos taurus) (UniProt P00766); assay: Maximum percent inhibition by the compound was determined against Chymotrypsinogen (17 nM); how it was run: as §1
[4] = Ratio of initial inhibitor concentration to initial thrombin concentration
How it was run: (§3)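 Ratio I0/E0 of lactone to enzyme in the 2-h incubation assay; lactone added from DMSO stock to buffered enzyme (final 10% DMSO).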

[5] = target: Prothrombin (Homo sapiens) (UniProt P00734); assay: Time for which maximum percent inhibition persists was determined against thrombin (1.93 nM); type: functional; how it was run: as §1
[6] = target: Prothrombin (Homo sapiens) (UniProt P00734); assay: Time to reach maximum percent inhibition by the compound was determined against thrombin (1.93 nM); type: functional
How it was run: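 Thrombin was incubated with excess lactone (DMSO, 10% final). Aliquots over 2 h were diluted into Ts-Gly-Pro-Arg-pNA (75 μM) in 0.05 M phosphate, 0.01 M EDTA, 10 g/L PEG 8000, 10 mg/L aprotinin, pH 8.0, and read at 408 nm against a no-lactone control. Time to maximal inhibition was recorded.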

[7] = target: T1, Serine protease 1 (Bos taurus, UniProt P00760); assay: Decylation rate constant against trypsin
T1 sequence (P00760 whole entry): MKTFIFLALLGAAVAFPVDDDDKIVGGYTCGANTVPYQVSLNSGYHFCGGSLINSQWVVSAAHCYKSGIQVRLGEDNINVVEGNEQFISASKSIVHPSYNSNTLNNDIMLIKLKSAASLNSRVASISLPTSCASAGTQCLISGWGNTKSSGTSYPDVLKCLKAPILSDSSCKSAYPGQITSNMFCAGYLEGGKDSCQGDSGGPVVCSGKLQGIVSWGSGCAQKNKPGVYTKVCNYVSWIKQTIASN
How it was run: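 Trypsin incubated 30–45 min with excess lactone (same I0/E0 as incubation assay). Free inhibitor removed by two 1-h centrifugations at 0 °C. Activity recovery followed at room temperature against an inhibitor-free control carried through the same treatment; kd is the slope of ln remaining activity vs time. Substrate Z-Val-Gly-Arg-pNA 155 µM, 0.2 M phosphate pH 7.2, 404 nm.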

[8] = target: Plasminogen (Homo sapiens) (UniProt P00747); assay: Second order rate constant against plasmin; how it was run: as §2
[9] = target: Chymotrypsinogen A (Bos taurus) (UniProt P00766); assay: Time for which maximum percent inhibition persists was determined against alpha-chymotrypsin (17 nM); type: functional; how it was run: as §1
[10] = target: T2, Neutrophil elastase (Homo sapiens) (UniProt P08246); assay: Time for which maximum percent inhibition persists was determined against human neutrophil elastase HNE(66 nM); type: functional; how it was run: as §1
T2 sequence (whole entry): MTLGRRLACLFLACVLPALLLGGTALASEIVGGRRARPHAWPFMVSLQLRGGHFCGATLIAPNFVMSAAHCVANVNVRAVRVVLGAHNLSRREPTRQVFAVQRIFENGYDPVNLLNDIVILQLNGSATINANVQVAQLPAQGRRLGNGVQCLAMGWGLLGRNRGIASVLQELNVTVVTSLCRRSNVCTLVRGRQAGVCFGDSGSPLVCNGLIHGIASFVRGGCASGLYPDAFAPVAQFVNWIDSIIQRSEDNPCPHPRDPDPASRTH

[11] = target: Plasminogen (Homo sapiens) (UniProt P00747); assay: Acylation rate constant against plasmin; how it was run: as §2
[12] = target: T2, Neutrophil elastase (Homo sapiens); assay: Time to reach maximum percent inhibition by the compound was determined against human neutrophil elastase HNE(66 nM); type: functional
How it was run: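 HNE was incubated with excess lactone in 10% final DMSO. Aliquots drawn during 2 h went into MeO-Suc-Ala-Ala-Pro-Val-pNA (150 μM) in 0.1 M phosphate, 0.5 M NaCl, pH 7.4, read at 410 nm. Activity was set relative to a lactone-free control, and the time (min) to peak inhibition was noted.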

[13] = target: Prothrombin (Homo sapiens) (UniProt P00734); assay: Maximum percent inhibition by the compound was determined against thrombin (1.93 nM); how it was run: as §1
[14] = Ratio of initial inhibitor concentration to initial Plasmin concentration; how it was run: as §3
[15] = target: Tissue-type plasminogen activator (Homo sapiens) (UniProt P00750); assay: Time for which maximum percent inhibition persists was determined against Tissue plasminogen activator (19.4 nM); type: functional; how it was run: as §1
[16] = Ratio of initial inhibitor concentration to initial trypsin concentration; how it was run: as §3
[17] = target: T3, Urokinase-type plasminogen activator (Homo sapiens, UniProt P00749); assay: Substrate binding constant against Urokinase
[18] = target: Chymotrypsinogen A (Bos taurus) (UniProt P00766); assay: Time to reach maximum percent inhibition by the compound was determined against alpha-chymotrypsin (17 nM); type: functional
How it was run: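 α-Chymotrypsin with excess lactone (DMSO, 10% final) was sampled over 2 h into Suc-Ala-Ala-Pro-Phe-pNA (315 μM) in 0.2 M phosphate, pH 7.2. Absorbance at 410 nm gave the remaining activity versus a control without lactone. Minutes to maximal inhibition were taken.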

[19] = target: Tissue-type plasminogen activator (Homo sapiens) (UniProt P00750); assay: Time to reach maximum percent inhibition by the compound was determined against Tissue plasminogen activator (19.4 nM); type: functional
How it was run: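 Tissue plasminogen activator was exposed to excess lactone (10% final DMSO). Over 2 h, aliquots were diluted into Spectrozyme t-PA (0.2 mM) in Tris-imidazole, I 0.3, pH 8.4. Hydrolysis at 405 nm gave residual activity relative to an enzyme-only control. The time (min) to reach maximal percent inhibition was recorded.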

[20] = target: T4, Serine protease 1 (Bos taurus) (UniProt P00760); assay: Acylation rate constant against trypsin; how it was run: as §2
T4 sequence (whole entry): T1 sequence (P00760 whole entry)

[21] = Ratio of initial inhibitor concentration to initial Chymotrypsinogen concentration; how it was run: as §3
[22] = target: T4, Serine protease 1 (Bos taurus); assay: Maximum percent inhibition by the compound was determined against trypsin (14.6 nM); how it was run: as §1
[23] = target: Plasminogen (Homo sapiens) (UniProt P00747); assay: Time to reach maximum percent inhibition by the compound was determined against plasmin(625 nM); type: functional
How it was run: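 Plasmin plus excess lactone (10% final DMSO) was sampled over 2 h into Ts-Gly-Pro-Lys-pNA (157.4 μM) in 0.05 M phosphate, pH 7.8. The slope at 404 nm, relative to an enzyme-only control, gave residual activity. Minutes needed to reach maximal inhibition were reported.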

[24] = target: T3, Urokinase-type plasminogen activator
[25] = Ratio of initial inhibitor concentration to initial HNE concentration; how it was run: as §3
[26] = target: Plasminogen (Homo sapiens) (UniProt P00747); assay: Maximum percent inhibition by the compound was determined against plasmin(625 nM); how it was run: as §1
[27] = Ratio of initial inhibitor concentration to initial t-PA concentration; how it was run: as §3
[28] = target: T4, Serine protease 1 (Bos taurus); assay: Second order rate constant against trypsin; how it was run: as §2
[29] = target: T3, Urokinase-type plasminogen activator; remark: listed apart in the source
[30] = Ratio of initial inhibitor concentration to initial urokinase concentration; how it was run: as §3
[31] = target: T3, Urokinase-type plasminogen activator; remark: listed apart in the source
[32] = target: T2, Neutrophil elastase (Homo sapiens); assay: Maximum percent inhibition by the compound was determined against human neutrophil elastase HNE(66 nM); how it was run: as §1
[33] = target: Plasminogen (Homo sapiens) (UniProt P00747); assay: Time for which maximum percent inhibition persists was determined against plasmin(625 nM); * =no enzyme activity was recovered over 2 h; type: functional; how it was run: as §1

Tissue-type plasminogen activator (Homo sapiens), sequence (P00750 36-562 limits assumed): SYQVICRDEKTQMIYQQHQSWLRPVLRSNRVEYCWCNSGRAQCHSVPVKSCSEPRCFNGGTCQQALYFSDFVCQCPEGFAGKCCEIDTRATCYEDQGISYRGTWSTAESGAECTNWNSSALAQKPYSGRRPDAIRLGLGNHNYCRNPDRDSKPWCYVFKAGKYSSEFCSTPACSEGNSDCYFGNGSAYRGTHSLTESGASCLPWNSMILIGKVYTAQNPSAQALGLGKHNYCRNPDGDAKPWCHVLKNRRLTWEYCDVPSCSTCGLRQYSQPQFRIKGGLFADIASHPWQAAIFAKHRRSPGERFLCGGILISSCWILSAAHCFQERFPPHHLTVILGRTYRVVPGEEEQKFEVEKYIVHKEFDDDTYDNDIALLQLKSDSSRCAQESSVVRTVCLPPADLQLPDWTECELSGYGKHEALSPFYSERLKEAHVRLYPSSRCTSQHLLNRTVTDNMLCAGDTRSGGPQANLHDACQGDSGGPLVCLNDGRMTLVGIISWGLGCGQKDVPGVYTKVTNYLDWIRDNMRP

inhibition [1]: 22%
Ks [2]: 11 µM
inhibition [3]: 47%
Ratio [4]: 518 Io/Eo
TIME [5]: 0 h
TIME [6]: 1.5 h
Kd [7]: 0.00033 s⁻¹
Rate [8]: 0.9 ka/Ks
TIME [9]: 0.25 h
TIME [10]: 0.25 h
Ka [11]: 11 min⁻¹
TIME [12]: 0.25 h
inhibition [13]: 38%
Ratio [14]: 16 Io/Eo
TIME [15]: 0.25 h
Ratio [16]: 86 Io/Eo
Ks [17]: 7.83 µM
TIME [18]: 0 h
TIME [19]: 0 h
Ka [20]: 0.54 min⁻¹
Ratio [21]: 118 Io/Eo
inhibition [22]: 99%
TIME [23]: 1 h
Ks [24]: 7.83 µM
Ratio [25]: 36 Io/Eo
inhibition [26]: 97%
Ratio [27]: 100 Io/Eo
Rate [28]: 0.13 ka/Ks
Ka [29]: 2.61 min⁻¹
Ratio [30]: 50 Io/Eo
Rate [31]: 0.33 ka/Ks
inhibition [32]: 67%
TIME [33]: No enzyme activity
SMILES: N=C(N)Nc1ccc(C2CC(=O)O/C(=C/I)C2)cc1 (stereo not drawn)
